Test results taken from paper PMC9907361 (Gastric cancer : official journal of the International …, 2021).
“Also recorded” adds a separate entry of the source.

What was measured:
AGS cells = assay type: cell-based, human
[1] = target: human STAT3 (residues 127–688) (Homo sapiens, UniProt P40763); experiment: ITC binding of galectin-3 peptides to STAT3; details: abstract statement
Outline: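 Human STAT3 residues 127–688 was expressed from pET22b(+) and purified. ITC was run at 25 °C. Wild-type and Y45-phosphorylated galectin-3 peptides (140 μM each) in 20 mM Tris pH 7.5, 300 mM NaCl were injected at 220 s intervals into 7 μM STAT3. Heats of dilution from buffer controls were subtracted, and data were fitted to a single set of binding sites model.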

[2] = test system: AGS cells overexpressing WNT1; experiment: Lactose/mannose treatment of WNT1-overexpressing AGS cells; assay type: cell-based, human; details: 50 mM, 4 h preincubation
Outline: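 AGS cells were transfected with HA-WNT1. Lactose or mannose (50 mM) was added 4 h before cell extraction, and the indicated proteins were then detected in the extracts.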

cells = details: cited from earlier work

human STAT3 (residues 127–688), sequence (P40763 127-688): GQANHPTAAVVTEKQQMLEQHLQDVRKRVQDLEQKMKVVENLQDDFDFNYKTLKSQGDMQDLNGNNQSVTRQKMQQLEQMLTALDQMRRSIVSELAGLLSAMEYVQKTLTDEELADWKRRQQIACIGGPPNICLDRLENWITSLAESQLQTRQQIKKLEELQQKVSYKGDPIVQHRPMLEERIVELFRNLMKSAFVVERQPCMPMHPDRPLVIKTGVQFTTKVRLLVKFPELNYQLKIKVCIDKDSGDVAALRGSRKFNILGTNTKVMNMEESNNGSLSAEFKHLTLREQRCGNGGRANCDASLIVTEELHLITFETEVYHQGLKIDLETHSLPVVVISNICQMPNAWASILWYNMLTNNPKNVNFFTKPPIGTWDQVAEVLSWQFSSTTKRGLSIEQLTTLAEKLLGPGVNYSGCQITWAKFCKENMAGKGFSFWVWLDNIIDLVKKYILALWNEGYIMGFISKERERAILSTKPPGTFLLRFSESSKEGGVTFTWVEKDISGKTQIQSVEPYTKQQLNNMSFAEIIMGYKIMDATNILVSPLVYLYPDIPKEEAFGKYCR

YPGQ [peptide of galectin-3 (Y45-Q48)]
enhancement of STAT3 phosphorylation (AGS cells; abstract statement): enhanced its phosphorylation | direct binding to the STAT3 SH2 domain [1]: directly bound to the STAT3 SH2 domain

IL-6: IL-6 cytokine
STAT3 phosphorylation on IL-6 treatment (AGS cells; AGS cells, IL-6 alone): induced STAT3 phosphorylation

OC[C@H]1O[C@@H](O[C@H]2[C@H](O)[C@@H](O)C(O)O[C@@H]2CO)[C@H](O)[C@@H](O)[C@H]1O (mixture of isomers) [lactose]
inhibition of STAT3 phosphorylation [2]: did not inhibit | inhibition of β-catenin stability [2]: did not inhibit | cellular uptake of lactose (cells; stated without reference): too polar to be taken up by the cells

OC[C@H]1O[C@H](Sc2ccc(Cl)c(Cl)c2)[C@H](O)[C@@H](n2cc(-c3cc(F)c(F)c(F)c3)nn2)[C@H]1O [GB1107]
uptake across cell membranes (cells): improved uptake across cell membranes; also recorded: can penetrate into cells

OC[C@H]1OC(O)[C@@H](O)[C@@H](O)[C@@H]1O (stereo partly drawn) [mannose]
inhibition of STAT3 phosphorylation [2]: did not inhibit | inhibition of β-catenin stability [2]: did not inhibit
